ASAP1 inh: ASAP1 ArfGAP inhibition | ASAP1-stimulated ARF1 GTP hydrolysis, GDP FP detection | hit rate 0.19% among 360,000 | Q9ULH1 | inhibition, % at 16.5 µM | AID 624377; in the data active = inhibition above about 25%;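 also: 0% = vehicle with enzyme and substrate and 100% = no enzyme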
Target sequence (Q9ULH1 325-724 limits assumed): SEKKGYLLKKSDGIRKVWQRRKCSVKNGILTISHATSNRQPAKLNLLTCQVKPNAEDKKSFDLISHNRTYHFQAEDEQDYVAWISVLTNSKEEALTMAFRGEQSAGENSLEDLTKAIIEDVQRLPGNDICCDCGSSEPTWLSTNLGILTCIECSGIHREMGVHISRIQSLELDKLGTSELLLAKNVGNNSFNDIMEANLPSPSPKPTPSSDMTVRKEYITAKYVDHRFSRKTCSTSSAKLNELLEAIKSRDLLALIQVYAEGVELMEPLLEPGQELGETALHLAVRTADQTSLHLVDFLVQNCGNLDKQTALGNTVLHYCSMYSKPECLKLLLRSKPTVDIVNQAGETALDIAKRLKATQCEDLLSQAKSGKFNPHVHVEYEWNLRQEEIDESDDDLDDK
NadD inh: blocks S. aureus nicotinate mononucleotide adenylyltransferase | purified NadD enzyme, colorimetric absorbance read-out | inhibition, % at 20 µM | hit rate 0.78% among 360,000; in the data active = inhibition above about 26%
rCAG binder: binds r(CAG) RNA repeats; r(CAG) RNA repeat, TO-PRO-1 dye displacement fluorescence; inhibition, % at 3 µM; hit rate 1.3% among 370,000;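 active = inhibition above the plate cutoff, the mean of all test compounds on that plate plus 3 SD, cut at about 35% in these data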;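 also: 0% = DMSO alone and 100% = 100 µM mitoxantrone as full dye displacement; higher means more dye released from RNA so lower well fluorescence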
ARFGAP1 inhibitor: inhibits rat ARF GTPase activating protein 1 | Q62848 | Arfgap1-stimulated ARF1 GTP hydrolysis, GDP FP detection | inhibition, % at 16.5 µM | hit rate 0.26% among 360,000;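 active = inhibition above a per-plate limit, mean inhibition of low control wells plus 3 SD, cut at about 25% in these data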;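 also: 0% = DMSO wells with enzyme and 100% = wells lacking Arfgap1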
Target sequence (Q62848 1-136 limits assumed): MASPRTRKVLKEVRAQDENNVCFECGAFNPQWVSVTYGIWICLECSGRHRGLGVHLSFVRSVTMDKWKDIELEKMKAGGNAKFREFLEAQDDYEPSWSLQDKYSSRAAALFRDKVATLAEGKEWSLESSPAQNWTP
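Assay system: purified rat His6-Arfgap1 residues 1-136 (GAP domain); Reagent: human Δ17 ARF1 bound to GTP; Dosing: 16.5 µM single point, 1.26% DMSO; Times: GTP hydrolysis reaction 2 h at 25 °C; Signal: FP, GDP Alexa 633 tracer displaced from anti-GDP antibody, 620/688 nm; Measure: % inhibition from polarization.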
rCAG binder conf: r(CAG) RNA repeat binding, confirmation; shares compounds with rCAG binder; TO-PRO-1 dye displacement fluorescence; inhibition, % at 3 µM; hit rate 70% among 4,300;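 active = inhibition above a per-plate cutoff, the mean inhibition of sample wells plus 3 SD, cut at about 35% in these data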;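 also: loss of TO-PRO-1 fluorescence as compound displaces dye from 1x1 AA loop RNA; 0% = DMSO only wells and 100% = 100 µM mitoxantrone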
DNA CAG counter: disrupts DNA CAG TO-PRO-1 complex, flagging rCAG hits | hit rate 94% among 4,300 | AID 652068 | shares compounds with rCAG binder | d(CAG) DNA oligo TO-PRO-1 dye displacement, fluorescence | inhibition, % at 3 µM;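 active = inhibition above its plate's cutoff, the mean test-well inhibition plus 3 SD, cut at about 4.8% in these data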;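 also: 0% = DNA dye mix with DMSO and 100% = 100 µM mitoxantrone; hits displace the dye from DNA and so lower well fluorescence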
An asterisk follows results filed as active; nt = no result shown. Hits are enriched below; roughly 2.2% of the tested compounds scored in any of these assays.

SMILES | ASAP1 inh | NadD inh | rCAG binder | ARFGAP1 inhibitor | rCAG binder conf | DNA CAG counter
N=C1C2=C3Sc4ccccc4N3CCCC2=NN1c1cccc(S(=O)(=O)O)c1 | 5 | 1 | 38* | 9 | 47* | 11*
Cc1ccc(S(=O)(=O)NN2C(=O)/C(=C/c3cccnc3)SC2=S)cc1 | -11 | 6 | 24 | -31 | nt | nt
N#C/C(=C\c1c[nH]c2ccccc12)C(=O)NC1CCCC1 | 4 | -2 | 5 | -2 | nt | nt
N#C/C(=N\Nc1ccc(S(=O)(=O)N2CCc3ccccc32)cc1)C(N)=S | 7 | 23 | 85* | 4 | 62* | 27*
CCCCCCN1CCN(C2CN(Cc3cn(Cc4cccc(C(F)(F)F)c4)nn3)S(=O)(=O)C2)CC1 (stereo not drawn) | 12 | -3 | -2 | 8 | nt | nt
O=C(CCNS(=O)(=O)c1ccc(Br)cc1)NCC(c1cccs1)N1CCOCC1 (stereo not drawn) | 8 | 5 | 2 | -11 | nt | nt
COc1cccc(/C=C2/SC(=O)N(CC(=O)N3CCc4ccccc4C3)C2=O)c1OCC(=O)O | 7 | 5 | 37* | 4 | 36* | 9.7*
CCc1ccc(-c2cc(C(=O)Nc3ccc(S(=O)(=O)NC(C)=O)cc3)c3ccccc3n2)cc1 | 0 | 13 | 58* | 5 | 63* | 29*
COc1cccc2cc(-c3csc(CCn4nc(C)cc4C)n3)c(=O)oc12 | -8 | 11 | 12 | 1 | nt | nt
Cc1nn(-c2ccccc2)c(Cl)c1/C=N/NC(=O)c1ccccc1NS(=O)(=O)c1cccs1 | 22 | 17 | 76* | 12 | 80* | 45*
Cc1cc(C)nc(NS(=O)(=O)c2ccc(NS(=O)(=O)c3ccccc3)cc2)n1 | -14 | 3 | 2 | -2 | nt | nt
O=C(Nc1ccc(F)cc1)Nc1nnc(Cc2ccccc2F)s1 | 0 | 6 | 45* | -5 | 18 | 16*
COc1ccccc1NC(=O)c1ccc(NS(=O)(=O)c2ccc(F)c(Cl)c2)cc1 | 2 | -5 | 44* | -2 | 54* | 14*
CN1C(=O)N(CC(=O)c2ccc3c(c2)OCO3)C(=O)C12CCCCC2 | 3 | -2 | -1 | 5 | nt | nt
Cc1ccc(C(=O)N(NC2=NS(=O)(=O)c3ccccc32)S(=O)(=O)c2ccc(C)cc2)cc1 | 2 | -5 | 64* | 7 | 44* | 13*
C=CCc1cccc(C=NNC(=O)c2ccco2)c1O | nt | nt | 5 | nt | nt | nt
O=C(O)COc1ccccc1-c1nc(-c2ccccc2)c(-c2ccccc2)[nH]1 | -5 | 15 | 63* | -6 | 51* | 13*
Nn1c(SCC(=O)Nc2cccc3ccccc23)nnc1-c1cc(-c2ccc(Cl)cc2)n[nH]1 | nt | nt | 13 | nt | nt | nt
CN1c2ccc(-c3cccc(F)c3)cc2[C@H]2[C@H](CCN2S(=O)(=O)c2cccc(F)c2)[C@H]1CO | nt | nt | 9 | nt | nt | nt
COC(=O)c1ccc(S(=O)(=O)N2CCC(NC(=O)COc3ccc(F)cc3)CC2)cc1 | nt | nt | 0 | nt | nt | nt
Cc1ccc(Nc2nc(-c3cccnc3)nc3ccccc23)cc1 | 15 | -9 | 4 | 6 | nt | nt
NC(=O)c1sc2nc(-c3ccco3)ccc2c1N | 10 | 14 | 16 | 1 | nt | nt
CCOC(=O)C1=CCN(S(=O)(=O)c2ccccc2Br)C1c1ccc(Cl)cc1 (stereo not drawn) | 16 | nt | 5 | 1 | nt | nt
CC1=NN2C(=N)/C(=C\c3cc(C)n(-c4cccc(C)c4)c3C)C(=O)N=C2S1 | -2 | 14 | 6 | -2 | nt | nt
CCc1nnc(NS(=O)(=O)c2ccc(NCc3cc(Cl)cc(Cl)c3O)cc2)s1 | 1 | 7 | 70* | -3 | 37* | 9.5*
SMILES | ASAP1 inh | NadD inh | rCAG binder | ARFGAP1 inhibitor | rCAG binder conf | DNA CAG counter
O=C(O)Cn1nnc(-c2ccc(OCc3ccccc3Cl)cc2)n1 | -9 | nt | 39* | 9 | 26 | 3
CCc1ccc(NC(=S)N(Cc2ccc(Cl)cc2)Cc2ccc(C(=O)O)cc2)cc1 | 8 | 13 | 69* | 9 | 61* | 23*
Cc1cc(C(=O)COC(=O)c2n[nH]c(=O)c3ccccc23)c(C)n1C | 1 | 6 | 4 | 13 | nt | nt
Cc1ccccc1-n1c(=O)/c(=C\c2ccco2)s/c1=C(/C#N)C(=O)Nc1ccccc1 | 5 | 22 | 13 | -13 | nt | nt
O=[N+]([O-])c1ccc(-c2nc(Nc3ccc(O)cc3)c3ccccc3n2)cc1 | 5 | 8 | 37* | 5 | 21 | 10*
COc1cc(C(=O)Nc2ccc(S(=O)(=O)Nc3onc(C)c3C)cc2)cc(OC)c1OC | -2 | -9 | 34 | -1 | nt | nt
COc1ccc(NS(=O)(=O)c2c(F)cccc2F)cc1S(=O)(=O)N1CCOCC1 | 5 | -1 | 9 | -6 | nt | nt
Cc1cc(C)n2c(SC/C(O)=C(\C#N)c3nc4ccccc4[nH]3)nnc2n1 | 15 | 25 | 37* | 10 | 37* | 17*
CCCCN1CC(C(=O)NCc2ccc(C)cc2)CC1=O (stereo not drawn) | -4 | -7 | 46* | 7 | 0 | -1
Nc1[nH]c(C(=O)c2ccc(Br)cc2)c(-c2ccc(Cl)cc2[N+](=O)[O-])c1C(=O)NCCc1c[nH]c2ccccc12 | 7 | nt | 20 | 14 | nt | nt
O=C(NCC(c1ccco1)N1CCCCC1)c1ccc(S(=O)(=O)Nc2ccccc2Cl)cc1 (stereo not drawn) | -7 | -5 | 43* | -7 | 39* | 8.8*
COC(=O)[C@]12C[C@H](CC(=O)NCc3cccc4ccccc34)C(=O)N(CCC3=CCCCC3)C1=C[C@H](C(C)(C)C)O[C@@H]2C | -5 | nt | 2 | -4 | nt | nt
O=C(Cc1ccc(Cl)cc1)Nc1cccc(C(=O)Nc2ccccc2C(=O)O)c1 | -1 | -3 | 74* | 18 | 64* | 24*
Cc1oc2c(cc(NS(=O)(=O)c3ccc(C(C)C)cc3)c3ccccc32)c1C(=O)O | 0 | 27 | 54* | -2 | 63* | 28*
CCN1CCN(Cc2ccc(NC(=O)c3cc(NC(=O)N4CCNC4=O)cc(OC)c3)cc2C(F)(F)F)CC1 | -4 | -12 | 1 | 9 | nt | nt
CC(C)(C)C(=O)O[C@@H]1CCC[C@@]2(C(=O)N(Cc3ccccc3)c3ccccc32)[C@H]1NC(=O)CCc1ccccc1 | nt | nt | 3 | nt | nt | nt
COC(=O)c1ccc(N2NC(=O)/C(=C/c3cc(OC)c(O)c(OC)c3)C2=O)cc1 | 0 | -2 | 42* | -3 | 15 | 4.6*
N#CCc1nc2ccc(S(=O)(=O)N3CCOCC3)cc2s1 | -2 | 10 | 43* | 2 | 25 | 15*
COc1ccc(/C=C2\SC(=S)N(C(C(=O)O)c3ccccc3)C2=O)c(OC)c1 (stereo not drawn) | -11 | 6 | 79* | -22 | 79* | 45*
